In data set [1] the test system is Rattus norvegicus. The data set is described as follows: Hypotensive activity in normotensive Wistar rat assessed as reduction of systolic blood pressure at 0.1 to 5 mg/kg, iv. It is filed as functional, Artery. Also on record: scale not given: the % may be the effect or the level left. The settings on record: dose mg/kg 0.1-5. In outline:
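Male normotensive Wistar rats were anaesthetised with thiopental 75 mg/kg ip. The right carotid artery was cannulated with heparinised saline for pressure recording. After 5 min of stabilisation, compound was injected into the tail vein at 1 mL/kg. Systolic and diastolic pressure were followed up to 60 min. Data are means ± SEM of 5–6 rats, analysed by one-way ANOVA.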

Data set [2] relates to Rattus norvegicus. The data set is described as follows: Antiarrhythmic activity in iv dosed Wistar rat adrenaline-induced arrhythmia model assessed as reduction of heart-rhythm disturbance administered 15 mins adrenaline-challenge. It counts as functional. The settings on record: 0.25 h. In outline:
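Anaesthetised male Wistar rats (thiopental 75 mg/kg ip). Test compound iv at 1 mL/kg, given 15 min before adrenaline 20 µg/kg iv. Activity means no premature beats and inhibition of arrhythmia, judged against a control group. There were three dose groups of six rats. ED50 with confidence limits was calculated by the Litchfield–Wilcoxon method.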

For data set [3], the system named is Rattus norvegicus. Description: Cardiotoxicity in Wistar rat assessed as PQ interval at 10 mg/kg, iv after 10 mins by ECG analysis. It counts as toxicity, organism-based. Also on record: dose 10 mg/kg, route intravenous. The settings on record: in vivo.
For data set [4], the target named is T1, Adrenergic receptor alpha-1 (Rattus norvegicus, UniProt P15823+P23944+P43140).
T1 sequence (P15823 whole entry): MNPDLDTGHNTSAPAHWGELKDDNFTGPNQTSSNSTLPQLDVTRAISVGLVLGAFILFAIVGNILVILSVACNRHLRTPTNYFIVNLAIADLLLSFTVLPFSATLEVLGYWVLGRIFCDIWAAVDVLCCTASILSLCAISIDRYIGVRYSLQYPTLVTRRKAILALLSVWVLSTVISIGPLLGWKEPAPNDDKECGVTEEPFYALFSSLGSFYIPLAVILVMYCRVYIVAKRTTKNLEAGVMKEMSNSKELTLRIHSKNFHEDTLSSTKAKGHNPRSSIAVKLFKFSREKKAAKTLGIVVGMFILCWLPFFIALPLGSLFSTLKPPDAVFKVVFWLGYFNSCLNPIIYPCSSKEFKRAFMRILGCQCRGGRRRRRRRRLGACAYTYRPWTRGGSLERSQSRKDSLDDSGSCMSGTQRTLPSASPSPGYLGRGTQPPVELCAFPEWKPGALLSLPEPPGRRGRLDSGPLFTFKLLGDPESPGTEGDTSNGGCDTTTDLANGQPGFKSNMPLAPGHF
T1 sequence (P23944 whole entry): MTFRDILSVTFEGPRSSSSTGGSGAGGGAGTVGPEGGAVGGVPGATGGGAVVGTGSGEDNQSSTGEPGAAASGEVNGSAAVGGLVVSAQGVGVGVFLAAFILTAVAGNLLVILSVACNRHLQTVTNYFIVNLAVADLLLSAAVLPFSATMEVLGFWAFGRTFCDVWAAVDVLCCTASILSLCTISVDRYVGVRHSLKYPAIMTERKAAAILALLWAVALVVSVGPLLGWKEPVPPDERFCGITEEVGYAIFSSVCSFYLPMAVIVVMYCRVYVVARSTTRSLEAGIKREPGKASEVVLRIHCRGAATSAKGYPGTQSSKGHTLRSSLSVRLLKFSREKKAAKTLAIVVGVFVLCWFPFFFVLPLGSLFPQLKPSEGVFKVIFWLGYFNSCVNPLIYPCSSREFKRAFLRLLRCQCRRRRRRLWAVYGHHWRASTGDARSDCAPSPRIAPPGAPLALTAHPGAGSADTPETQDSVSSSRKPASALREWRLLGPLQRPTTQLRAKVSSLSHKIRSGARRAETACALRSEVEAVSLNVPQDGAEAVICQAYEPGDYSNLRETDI
T1 sequence (P43140 whole entry): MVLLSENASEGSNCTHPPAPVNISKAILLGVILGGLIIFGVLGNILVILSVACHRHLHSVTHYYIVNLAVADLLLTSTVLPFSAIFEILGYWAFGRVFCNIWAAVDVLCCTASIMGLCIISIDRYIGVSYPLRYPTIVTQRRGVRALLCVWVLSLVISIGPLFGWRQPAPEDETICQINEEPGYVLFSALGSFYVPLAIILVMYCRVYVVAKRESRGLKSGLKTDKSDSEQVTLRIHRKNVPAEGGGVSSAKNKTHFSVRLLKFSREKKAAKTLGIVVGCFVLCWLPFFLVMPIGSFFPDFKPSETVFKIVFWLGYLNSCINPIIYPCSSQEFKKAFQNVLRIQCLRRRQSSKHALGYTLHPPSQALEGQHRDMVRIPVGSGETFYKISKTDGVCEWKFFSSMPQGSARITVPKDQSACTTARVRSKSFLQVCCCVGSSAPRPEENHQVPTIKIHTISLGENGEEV
Description: Displacement of [3H]-prazosin from alpha1-adrenergic receptor in rat cerebral cortex by liquid scintillation counting. It counts as tissue-based. In outline: (§1)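 Rat cerebral cortex was homogenised in ice-cold 50 mM Tris-HCl pH 7.6 and spun at 20,000 g for 20 min at 0–4 °C, then washed once. Radioligands: [3H]prazosin 0.2 nM for α1, [3H]clonidine 2 nM for α2, [3H]CGP-12177 0.2 nM for β1. Test compounds were run at 7–8 concentrations from 10^-11 to 10^-4 M. Nonspecific binding was defined with phentolamine (α1), clonidine (α2) or propranolol (β1). Counting was by liquid scintillation, in duplicate. Ki was derived by Cheng–Prusoff from 2–3 experiments.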
For orientation: Loss of bound radioactivity is the signal in a displacement assay; it reports binding, not function.

Data set [5] relates to Rattus norvegicus. Description: Cardiotoxicity in Wistar rat assessed as hear beats per min at 10 mg/kg, iv after 5 mins by ECG analysis. It is filed as toxicity, organism-based. Also on record: dose 10 mg/kg, route intravenous. The settings on record: in vivo. In outline:
(§2)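 Male normotensive Wistar rats, 170–350 g, six per group. Compound given iv at a constant volume of 1 mL/kg. ECG was recorded just before dosing and at 1, 5 and 15 min after. PQ, QRS and QT intervals and heart rate were read from the trace. Groups were compared by one-way ANOVA.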

In data set [6] the test system is Rattus norvegicus. The data set is described as follows: Cardiotoxicity in Wistar rat assessed as hear beats per min at 10 mg/kg, iv after 15 mins by ECG analysis. Further details: dose 10 mg/kg, route intravenous. It is filed as toxicity, organism-based. The settings on record: in vivo, 0.25 h. In outline: as §2
Data set [7] has as its system Rattus norvegicus. Description: Cardiotoxicity in Wistar rat assessed as QT interval at 10 mg/kg, iv after 5 mins by ECG analysis. It is filed as toxicity, organism-based. Further details: dose 10 mg/kg, route intravenous. The settings on record: in vivo. In outline:
as §2

In data set [8] the test system is Rattus norvegicus. Description: Cardiotoxicity in Wistar rat assessed as QT interval at 10 mg/kg, iv after 10 mins by ECG analysis. It is filed as toxicity, organism-based. Also on record: dose 10 mg/kg, route intravenous. The settings on record: in vivo.
Data set [9] deals with Rattus norvegicus. Description: Cardiotoxicity in Wistar rat assessed as QRS interval at 10 mg/kg, iv after 15 mins by ECG analysis. Also on record: dose 10 mg/kg, route intravenous. It counts as toxicity, organism-based. The settings on record: in vivo, 0.25 h. In outline:
as §2

Data set [10] deals with Rattus norvegicus. Description: Cardiotoxicity in Wistar rat assessed as QRS interval at 10 mg/kg, iv after 10 mins by ECG analysis. It counts as toxicity, organism-based. Also on record: dose 10 mg/kg, route intravenous. The settings on record: in vivo.
Data set [11] relates to Rattus norvegicus. The data set is described as follows: Cardiotoxicity in Wistar rat assessed as PQ interval at 10 mg/kg, iv after 5 mins by ECG analysis. It is filed as toxicity, organism-based. The settings on record: in vivo. Also on record: dose 10 mg/kg, route intravenous. In outline:
as §2

Data set [12] relates to Rattus norvegicus. Description: Cardiotoxicity in Wistar rat assessed as QT interval at 10 mg/kg, iv after 15 mins by ECG analysis. It counts as toxicity, organism-based. Further details: dose 10 mg/kg, route intravenous. The settings on record: in vivo, 0.25 h. In outline:
as §2

Data set [13] has as its system Rattus norvegicus. Description: Cardiotoxicity in Wistar rat assessed as PQ interval at 10 mg/kg, iv after 15 mins by ECG analysis. It is filed as toxicity, organism-based. Also on record: dose 10 mg/kg, route intravenous. The settings on record: in vivo, 0.25 h. In outline:
as §2

Data set [14] has as its system Rattus norvegicus. Description: Cardiotoxicity in Wistar rat assessed as QRS interval at 10 mg/kg, iv after 5 mins by ECG analysis. It is filed as toxicity, organism-based. Also on record: dose 10 mg/kg, route intravenous. The settings on record: in vivo. In outline:
as §2

In data set [15] the test system is Rattus norvegicus. Description: Cardiotoxicity in Wistar rat assessed as hear beats per min at 10 mg/kg, iv after 10 mins by ECG analysis. Also on record: dose 10 mg/kg, route intravenous. It counts as toxicity, organism-based. The settings on record: in vivo.
Data set [16] is described as follows: Displacement of [3H]CGP-12177 from beta1-adrenergic receptor in rat cerebral cortex by liquid scintillation counting. It is filed as tissue-based. In outline: as §1
Data set [17] deals with T2, Adrenergic receptor alpha-2 (Rattus norvegicus, UniProt P22086+P19328+P22909).
T2 sequence (P22086 whole entry): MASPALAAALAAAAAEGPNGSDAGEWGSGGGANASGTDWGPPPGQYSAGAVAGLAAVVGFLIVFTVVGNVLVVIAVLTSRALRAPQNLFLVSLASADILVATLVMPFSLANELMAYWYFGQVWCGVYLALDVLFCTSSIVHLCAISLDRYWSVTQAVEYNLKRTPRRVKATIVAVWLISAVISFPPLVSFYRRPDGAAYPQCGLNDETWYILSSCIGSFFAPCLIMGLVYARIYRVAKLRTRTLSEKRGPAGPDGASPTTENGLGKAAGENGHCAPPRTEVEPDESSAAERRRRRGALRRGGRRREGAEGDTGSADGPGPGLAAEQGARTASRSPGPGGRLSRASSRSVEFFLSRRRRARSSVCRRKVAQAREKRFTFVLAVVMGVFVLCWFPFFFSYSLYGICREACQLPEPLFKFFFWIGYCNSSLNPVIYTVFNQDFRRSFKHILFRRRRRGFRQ
T2 sequence (P19328 whole entry): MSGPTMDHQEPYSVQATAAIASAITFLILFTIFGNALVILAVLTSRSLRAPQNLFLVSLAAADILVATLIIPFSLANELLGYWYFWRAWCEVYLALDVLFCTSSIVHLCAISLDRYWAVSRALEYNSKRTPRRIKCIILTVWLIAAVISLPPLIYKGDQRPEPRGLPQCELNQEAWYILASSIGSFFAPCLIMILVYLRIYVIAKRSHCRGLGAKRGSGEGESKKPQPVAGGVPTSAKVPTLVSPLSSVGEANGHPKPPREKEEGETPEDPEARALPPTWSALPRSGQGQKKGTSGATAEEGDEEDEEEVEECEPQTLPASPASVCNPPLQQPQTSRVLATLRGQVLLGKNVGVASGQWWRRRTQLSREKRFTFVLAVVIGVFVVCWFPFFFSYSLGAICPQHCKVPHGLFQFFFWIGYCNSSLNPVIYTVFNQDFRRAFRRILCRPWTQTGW
T2 sequence (P22909 whole entry): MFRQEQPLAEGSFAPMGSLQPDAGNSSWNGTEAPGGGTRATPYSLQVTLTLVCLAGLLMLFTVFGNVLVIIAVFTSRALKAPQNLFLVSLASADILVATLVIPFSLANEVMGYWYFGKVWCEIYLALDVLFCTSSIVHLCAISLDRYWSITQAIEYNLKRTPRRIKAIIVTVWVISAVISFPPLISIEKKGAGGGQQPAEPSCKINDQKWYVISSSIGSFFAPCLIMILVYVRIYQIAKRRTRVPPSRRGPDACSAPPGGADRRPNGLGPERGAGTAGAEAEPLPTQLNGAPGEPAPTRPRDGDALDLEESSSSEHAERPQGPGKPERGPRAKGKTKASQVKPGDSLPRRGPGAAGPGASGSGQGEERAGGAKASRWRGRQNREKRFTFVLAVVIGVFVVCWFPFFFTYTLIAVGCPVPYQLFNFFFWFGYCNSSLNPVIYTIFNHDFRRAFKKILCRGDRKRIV
Description: Displacement of [3H]clonidine from alpha2-adrenergic receptor in rat cerebral cortex by liquid scintillation counting. It counts as tissue-based. In outline: as §1

We go through four compounds from ChEMBL document CHEMBL2311390, “Synthesis and preliminary evaluation of pharmacological properties of some piperazine derivatives of xanthone” (Bioorg Med Chem, 2013).

`CC(C)NCC(O)COc1ccc2c(=O)c3ccccc3oc2c1` (centres undefined): in the data set on Rattus norvegicus [1], the Activity is 7%.
A word on the ED50: it is the midpoint of the dose-response relation. `COc1ccccc1OCCNCC(O)COc1cccc2[nH]c3ccccc3c12` (centres undefined) [CARVEDILOL]: the ED50 in the data set on Rattus norvegicus [2] came out at 0.25 mg/kg.
Broadly, the Ki is the dissociation constant of the complex between target and ligand, obtained from inhibition or displacement. For the compound `COc1ccc(N2CCN(CCCOc3cccc4c(=O)c5ccccc5oc34)CC2)cc1.Cl`, the Activity in the data set on Rattus norvegicus [3] was determined as 43.7 ms; in the data set on Rattus norvegicus [5], 323 bpm; in the data set on Rattus norvegicus [6] it was 311.4 bpm; in the data set with Rattus norvegicus [7], 79.4 ms; in the data set with Rattus norvegicus [8] it was 80.2 ms; with Rattus norvegicus [9], 24.2 ms. Besides, the Activity in the data set on Rattus norvegicus [10] is listed as 23.6 ms; with Rattus norvegicus [11], 43.5 ms; with Rattus norvegicus [12] it was 82.4 ms; with Rattus norvegicus [13], 43.7 ms; in the data set with Rattus norvegicus [14] it was 22.8 ms; with Rattus norvegicus [15], 317.4 bpm. In addition, the Ki in data set [4] turned out to be 1.1 µM; in data set [16] it was 31.6 µM.
For the compound `COc1ccccc1N1CCN(CCCOc2cccc3c(=O)c4ccc(Cl)cc4oc23)CC1.Cl`, the Ki in [4] is 0.082 µM; in [17], 5.5 µM; in [16], 4.5 µM.
